The source of these data is ChEMBL document CHEMBL4393719, “Tetrahydro-3-benzazepines with fluorinated side chains as NMDA and σ1 receptor antagonists: Synthesis, receptor affinity, selectivity and antiallodynic activity” (Eur J Med Chem, 2019).

In test [1] the target is Sigma non-opioid intracellular receptor 1 (Cavia porcellus, UniProt Q60492). The class given is cell membranes.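 Note: radioligand displacement of [3H]-(+)-pentazocine from guinea pig brain cortex membranes, 120 min incubation, bound radioactivity read by scintillation counting.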
Sequence of Sigma non-opioid intracellular receptor 1 (Q60492 whole entry): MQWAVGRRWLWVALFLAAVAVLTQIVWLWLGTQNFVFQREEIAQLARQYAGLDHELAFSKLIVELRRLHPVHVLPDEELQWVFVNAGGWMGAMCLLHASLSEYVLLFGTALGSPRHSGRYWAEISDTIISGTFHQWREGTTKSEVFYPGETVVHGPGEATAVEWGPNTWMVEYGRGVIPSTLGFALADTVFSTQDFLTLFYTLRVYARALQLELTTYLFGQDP
A short description of test [2]: Displacement of [3H] ifenprodil from GluN2B/GluN1a (unknown origin) expressed in mouse L(tk-) cell membranes incubated for 120 mins by scintillation counting method. Details: species or system Homo sapiens. In outline: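 Membranes from mouse L(tk-) cells co-transfected with dexamethasone-inducible GluN1a/GluN2B (1:5), induced 24 h with 4 μM dexamethasone plus 4 μM ketamine.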
(In general: Loss of bound radioactivity is the signal in a displacement assay; it reports binding, not function.)

Test [3] has as its target T1, Sigma intracellular receptor 2 (Rattus norvegicus, UniProt Q5U3Y7).
T1 sequence (Q5U3Y7 whole entry): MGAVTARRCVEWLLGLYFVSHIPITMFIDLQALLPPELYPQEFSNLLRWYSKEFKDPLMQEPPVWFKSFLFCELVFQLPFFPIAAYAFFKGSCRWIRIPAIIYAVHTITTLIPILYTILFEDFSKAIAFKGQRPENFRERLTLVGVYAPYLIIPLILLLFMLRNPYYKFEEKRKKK
The test is described as follows: Displacement of [3H]-di-o-tolylguanidine from sigma2 receptor in rat liver membranes incubated for 120 mins by scintillation counting method. The class given is cell membranes.

Test [4] in a line: Selectivity ratio of Ki for sigma1 receptor in guinea pig brain cortex membranes to ratio of Ki for GluN2B/GluN1a (unknown origin) expressed in mouse L(tk-) cell membranes. Type of test: cell-based.
The species entered for the next test is Sus scrofa. Conditions: at 1 µM.
Test [5] can be described thus: Selectivity ratio of Ki for sigma2 receptor in rat liver membranes to ratio of Ki for GluN2B/GluN1a (unknown origin) expressed in mouse L(tk-) cell membranes. The class given is cell-based.

`FC(CCOc1ccc2c(c1)CCN(CCC(F)Cc1ccccc1)CC2)Cc1ccccc1` (stereo unspecified): the Ki in test [1] turned out to be 185 nM; in test [2], 249 nM; in test [3] it was 643 nM.
As for `Oc1ccc2c(c1)CCN(CCC(F)Cc1ccccc1)CC2O` (stereo unspecified), the Ratio Ki in test [4] was in the range of 2 to 3. The Ki was 1400 nM in test [1], 422 nM in test [2] and 130 nM in test [3]. Also, the inhibition in the test listed under Sus scrofa is 8%.
On to `FC(CCc1ccccc1)CN1CCc2ccccc2CC1` (stereo unspecified), for which the inhibition constant (Ki) in test [1] worked out at 108 nM; in test [2] it was 239 nM; in test [3], 333 nM. For the same compound, the inhibition in the test listed under Sus scrofa came out at 0%.
On to `COc1ccc2c(c1)CCN(CCCCc1ccccc1)CC2`, for which the Ki was 11 nM in test [1], 55 nM in test [2] and 56 nM in test [3]. The same compound yielded an inhibition in the test filed under Sus scrofa of 0%.
With `OC(CN1CCC(Cc2ccc(F)cc2)CC1)c1ccc(Cl)cc1` (stereo unspecified) [ELIPRODIL], the affinity in test [2] corresponds to a Ki of 13 nM.
As to `FCCOc1ccc2c(c1)CCN(CCC(F)Cc1ccccc1)CC2` (stereo unspecified), the Ki in test [1] is 25 nM; in test [2], 348 nM; in test [3], 524 nM.
Consider `OC1CN(CCC(F)Cc2ccccc2)CCc2cc(OCc3ccccc3)ccc21` (stereo unspecified), for which the Ki in test [1] is 183 nM; in test [2], 813 nM; in test [3] it was 1800 nM. In addition, the Ratio Ki in test [5] is 2. Also, the inhibition in the test filed under Sus scrofa is 0%.
For `COc1ccc2c(c1)CCN(CC(F)CCc1ccccc1)CC2` (stereo unspecified), the Ki in test [1] stood at 213 nM; in test [2], 602 nM; in test [3], 740 nM. The compound also had an inhibition in the test listed under Sus scrofa of 0%.
`COc1ccc2c(c1)CCN(CCC(F)Cc1ccccc1)CC2O` (stereo unspecified): the inhibition constant (Ki) was 210 nM in test [1], 630 nM in test [2] and 4500 nM in test [3]. Also, the Ratio Ki in test [5] amounted to 7. The same compound displayed an inhibition in the test filed under Sus scrofa of 0%.
Compound `Oc1ccc2c(c1)CCN(CCC(F)Cc1ccccc1)CC2` (racemic) [listing 1 of 2 here] had an inhibition in the test filed under Sus scrofa of 15%.
As to `Oc1ccc2c(c1)CCN(CCC(F)Cc1ccccc1)CC2` (single isomer, unassigned; (+)), the inhibition constant (Ki) in test [1] worked out at 10 nM; in test [2] it was 54 nM; in test [3], 49 nM.
Regarding `OC1CN(CCCCc2ccccc2)CCc2cc(OCc3ccccc3)ccc21` (stereo unspecified), the Ratio Ki in test [5] amounted to 2. In addition, affinity in test [2] was put at a Ki of 505 nM.
Regarding `Oc1ccc2c(c1)CCN(CCCCc1ccccc1)CC2`, the Ratio Ki in test [4] was in the range of 2 to 3. The Ki stood at 32 nM in test [1], 9.9 nM in test [2] and 12 nM in test [3].
Consider `Oc1ccc2c(c1)CCN(CC(F)CCc1ccccc1)CC2` (stereo unspecified), for which the Ki in test [1] worked out at 70 nM; in test [2], 86 nM; in test [3], 153 nM. This compound also showed an inhibition in the test filed under Sus scrofa of 0%.
For the compound `Oc1ccc2c(c1)CCN(CCC(F)Cc1ccccc1)CC2` (racemic) [listing 2 of 2 here], the values for the Ki in test [1], in test [2] and in test [3] were 17 nM, 16 nM and 39 nM, respectively.
For `OC1CN(CC(F)CCc2ccccc2)CCc2cc(OCc3ccccc3)ccc21` (stereo unspecified), the values for the Ki in test [1], in test [2] and in test [3] were 393 nM, 784 nM and 1400 nM, respectively. Moreover, the Ratio Ki in test [5] was found to be 2. This compound yielded an inhibition in the test filed under Sus scrofa of 0%.
Turning to `Oc1ccc2c(c1)CCN(CCC(F)Cc1ccccc1)CC2` (single isomer, unassigned; (-)), the Ki in test [1] stood at 25 nM; in test [2], 65 nM; in test [3], 63 nM.
Regarding `Oc1ccc2c(c1)CCN(CCCCc1ccccc1)CC2O` (stereo unspecified), the Ratio Ki in test [4] was 2 to 3. The inhibition in the test filed under Sus scrofa is 35%.
On to `COc1ccc2c(c1)CCN(CC(F)CCc1ccccc1)CC2O` (stereo unspecified), for which the Ki in test [1] amounted to 585 nM; in test [2] it was 506 nM; in test [3], 7900 nM. The Ratio Ki in test [5] was found to be 15. The same compound yielded an inhibition in the test listed under Sus scrofa of 0%.

What is called Ki is a measure of affinity in units of concentration, obtained from inhibition or displacement. A lower Ki goes with a stronger hold on the target. The term inhibition denotes the share of the control response that was lost under treatment.
